This passage reports IC50 results from PubChem BioAssay AID492966 (Southern Research Specialized Biocontainment Screening …, 2010).

Calls of active or inactive are those of the source.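 How the source made its calls: active means compounds that block at least half of the virus-caused cell damage; inactive means the rest.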 Bounds are passed on as bounds.

For this experiment, the system named is HEp-2 RSV Long CPE inhibition, luminescence. In words: RSV cytopathic effect inhibition in HEp-2, dose response, cell-based, RSV Long, luminescence, synthesized compounds, set 3 (AID 492966). The method in brief: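 System: HEp-2 cells infected with respiratory syncytial virus strain Long; also added: RSV strain Long at multiplicity of infection 0.45; incubation: compound and virus exposure six days at 37 °C; measured by: luminescence-based cytopathic effect measurement; control set: uninfected cell-only wells and infected virus-only wells, per plate; replication: each concentration tested in triplicate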
(Damage to the host cells serves as the signal in cytopathic effect assays.)
Take `Cc1ccccc1NC(=O)[C@@H]1CCCN1S(=O)(=O)c1cccc2cccnc12`: the IC50 is 16.5 µM. For the molecule `Cc1ccc(NC(=O)[C@@H]2CCCN2S(=O)(=O)c2cccc3cccnc23)cc1`, the IC50 was > 50 µM (inactive). Regarding `O=C(Nc1ccc(Cl)cc1Cl)[C@@H]1CCCN1S(=O)(=O)c1cccc2cccnc12`, the IC50 is > 50 µM (inactive).

One may read the IC50 as the concentration at which inhibition is half-maximal.
